Data as given in ChEMBL document CHEMBL1275331, “Discovery of a novel 5-HT(3) antagonist/5-HT(1A) agonist 3-amino-5,6,7,8-tetrahydro-2-{4-[4-(quinolin-2-yl)piperazin-1-yl]butyl}quinazolin-4(3H)-one (TZB-30878) as an orally bioavailable agent for irritable bowel syndrome” (J Med Chem, 2010).
Calls of active or inactive are those of the source. The rule behind the calls is not given here.

Assays:
Rattus norvegicus [1] = test: […] activity in rat assessed as inhibition of 5HT-induced bradycardia at 100 ug/kg, iv by von Benzold-Jarisch reflex assay; format: functional
[2] = biological target: T1, 5-hydroxytryptamine receptor 1A (Homo sapiens) (UniProt P08908); test: Agonist activity at human cloned 5HT1A receptor expressed in CHO cells assessed as stimulation of [35S]GTPgammaS binding at 900 uL after 30 mins by liquid scintillation counting; format: functional, cell-based
T1 sequence (whole entry): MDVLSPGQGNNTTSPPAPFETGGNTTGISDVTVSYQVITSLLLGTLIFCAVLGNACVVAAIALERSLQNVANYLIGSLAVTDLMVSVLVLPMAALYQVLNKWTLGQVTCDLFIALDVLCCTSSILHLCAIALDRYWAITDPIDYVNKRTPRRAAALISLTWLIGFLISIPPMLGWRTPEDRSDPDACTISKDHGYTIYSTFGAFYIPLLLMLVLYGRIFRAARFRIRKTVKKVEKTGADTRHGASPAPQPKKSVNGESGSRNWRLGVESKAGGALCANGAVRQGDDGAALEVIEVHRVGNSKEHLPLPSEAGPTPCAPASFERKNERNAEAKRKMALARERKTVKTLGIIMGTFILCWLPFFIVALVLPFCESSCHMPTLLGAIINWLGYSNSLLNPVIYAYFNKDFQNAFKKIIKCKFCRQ
Method in brief: (§1)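 Membranes from CHO cells expressing human 5-HT1A were diluted in 20 mM HEPES/3 mM MgCl2/120 mM NaCl, pH 7.4. They were preincubated with 20 μM GDP and test drug for 20 min at 30 °C, then held on ice for 15 min. [35S]GTPγS (100 pM) was added for 30 min at 30 °C. Samples were filtered, washed with cold HEPES/MgCl2 buffer, and bound radioactivity counted; EC50 and Emax reported.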

[3] = biological target: T2, 5-hydroxytryptamine receptor 3A (Cavia porcellus) (UniProt O70212); test: Inhibition of 5HT3 receptor-mediated contraction of guinea pig ileum at 0.1 umol/L after 20 mins relative to control; format: tissue-based
T2 sequence (whole entry): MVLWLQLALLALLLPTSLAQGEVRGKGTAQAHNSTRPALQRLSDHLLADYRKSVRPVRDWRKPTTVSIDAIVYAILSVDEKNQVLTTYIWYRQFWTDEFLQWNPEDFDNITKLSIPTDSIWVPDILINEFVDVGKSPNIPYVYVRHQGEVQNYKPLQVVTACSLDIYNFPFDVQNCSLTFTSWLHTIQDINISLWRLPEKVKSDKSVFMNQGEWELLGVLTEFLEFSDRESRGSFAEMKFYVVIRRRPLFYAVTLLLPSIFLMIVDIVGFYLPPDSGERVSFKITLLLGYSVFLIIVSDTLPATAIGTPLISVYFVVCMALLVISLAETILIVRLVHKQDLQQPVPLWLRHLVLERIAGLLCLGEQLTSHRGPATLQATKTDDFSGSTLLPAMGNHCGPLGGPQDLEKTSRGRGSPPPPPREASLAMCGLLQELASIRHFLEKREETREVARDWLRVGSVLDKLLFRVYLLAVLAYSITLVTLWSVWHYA
Method in brief: (§2)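 Ileum strips in Tyrode solution at 37 °C, gassed 5% CO2/95% O2, isotonic contractions under 1 g load. After at least 3 stable contractions to 10 μM 2-methyl-5-HT, tissue exposed to compound or DMSO vehicle for 20 min, then 10 μM 2-methyl-5-HT re-added; contraction expressed as % inhibition of control.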

Rattus norvegicus [4] = test: Induction of 5HT1A receptor-mediated lower lip retraction behavior in rat at 10 mg/kg, iv after 30 mins; format: functional, organism-based; parameters: dose 10 mg/kg
Method in brief: (§3)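 Rats were conditioned to test procedures over 2 weeks and acclimated to the test cage for 1 h. Vehicle was saline containing diluted HCl. Lower lip retraction and flat body posture were scored on a 0–3 scale at 5, 10, 20 and 30 min after dosing.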

Rattus norvegicus [5] = test: Induction of 5HT1A receptor-mediated behavioral activity in rat assessed as appearance of flat body posture at 10 mg/kg, iv after 30 mins; format: functional, organism-based; parameters: dose 10 mg/kg; method in brief: as §3
Rattus norvegicus [6] = test: Effect on 5HT1A receptor-mediated hypothermic effect in rat assessed as change in rectal temperature at 10 mg/kg, iv after 30 mins; format: functional, organism-based; parameters: dose 10 mg/kg
Method in brief: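 Rats were conditioned over 2 weeks and acclimated to the cage for 1 h before dosing (vehicle: saline with diluted HCl). Rectal temperature was recorded with a thermistor probe inserted 3 cm, before and 30 min after administration. The change in temperature was reported.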

[7] = biological target: T2, 5-hydroxytryptamine receptor 3A (Cavia porcellus); test: Inhibition of 5HT3 receptor-mediated contraction of guinea pig ileum at 1 umol/L after 20 mins relative to control; format: tissue-based; method in brief: as §2
[8] = biological target: T3, 5-hydroxytryptamine receptor 1A (Homo sapiens, UniProt P08908); test: Displacement of [3H]8-OH-DPAT from human 5HT1A receptor expressed in CHO cells by liquid scintillation counting; format: cell-based
T3 sequence (P08908 whole entry): T1 sequence (whole entry)
Method in brief: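 CHO-cell membranes with human 5-HT1A were incubated with 0.25 nmol/L [3H]8-OH-DPAT (final) for 60 min at 27 °C. Buffer: 50 mM Tris-HCl, 10 mM MgSO4, 0.5 mM EDTA, 0.1% ascorbic acid, pH 7.4. Compound came from 270 μmol/L DMSO stock, diluted in buffer. Filtration was through GF/C presoaked in 0.3% polyethyleneimine, with two cold Tris washes. Run in duplicate or triplicate; percent inhibition of binding calculated.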

[9] = biological target: T3, 5-hydroxytryptamine receptor 1A; test: Agonist activity at human cloned 5HT1A receptor expressed in CHO cells assessed as stimulation of [35S]GTPgammaS binding after 30 mins by liquid scintillation counting; format: functional, cell-based; method in brief: as §1
[10] = biological target: T4, 5-hydroxytryptamine receptor 3A (Homo sapiens, UniProt P46098); test: Displacement of [3H]BRL-43694 from human 5HT3 receptor expressed in HEK293 cells by liquid scintillation counting; format: cell-based
T4 sequence (P46098 whole entry): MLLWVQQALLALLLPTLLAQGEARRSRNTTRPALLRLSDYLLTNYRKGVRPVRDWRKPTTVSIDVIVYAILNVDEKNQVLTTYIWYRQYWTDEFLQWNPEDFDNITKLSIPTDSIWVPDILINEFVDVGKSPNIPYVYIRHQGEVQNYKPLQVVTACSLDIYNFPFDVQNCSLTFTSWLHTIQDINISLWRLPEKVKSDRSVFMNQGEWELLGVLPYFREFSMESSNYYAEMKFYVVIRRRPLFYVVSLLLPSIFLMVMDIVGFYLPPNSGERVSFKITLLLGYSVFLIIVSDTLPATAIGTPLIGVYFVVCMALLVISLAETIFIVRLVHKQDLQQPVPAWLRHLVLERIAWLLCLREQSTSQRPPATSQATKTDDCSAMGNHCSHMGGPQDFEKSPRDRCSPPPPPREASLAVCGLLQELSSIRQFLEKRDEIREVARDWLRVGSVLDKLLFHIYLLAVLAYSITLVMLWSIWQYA
Method in brief: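 HEK-293 membranes expressing human 5-HT3 were incubated with 0.5 nmol/L [3H]BRL-43694 (final) for 60 min at 25 °C. Buffer: 50 mM Tris-HCl, 5 mM MgCl2, 1 mM EDTA, pH 7.5. Compound came from 270 μmol/L DMSO stock, diluted in buffer. Filtration was through GF/B presoaked in 0.5% polyethyleneimine, with two cold Tris washes. Run in duplicate or triplicate; percent inhibition calculated.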

Rattus norvegicus [11] = test: Reduction in wrap restraint stress-induced defecation in rat diarrhea-predominant irritable bowel syndrome model at 1 to 10 mg/kg, po administered 1 hr prior to induction of stress; format: functional, organism-based
Method in brief: (§4)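 Lightly anesthetized rats had upper bodies wrapped with adhesive tape, then returned to observation cages; feces counted 1 h after wrapping. Compound or vehicle given orally 1 h before restraint; unwrapped animals as normal group. n = 8 per group, mean (SD); Wilcoxon and nonparametric Dunnett's tests.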

Rattus norvegicus [12] = test: Reduction in wrap restraint stress-induced defecation in rat diarrhea-predominant irritable bowel syndrome model at 30 to 100 mg/kg, po administered 1 hr prior to induction of stress; format: functional, organism-based; method in brief: as §4
[13] = Drug level in Sprague-Dawley rat blood at 3 mg/kg, po after 8 hrs by HPLC analysis; format: ADME, organism-based; parameters: dose 3 mg/kg, route oral; details: whole blood, read-out: Drug uptake
Method in brief: (§5)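 Total compound concentration was measured in brain and blood at 2, 4 and 8 h after a single oral 3 mg/kg dose. Brain/blood ratio was also derived. Values are mean ± SD of three rats.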

[14] = Ratio of drug level in brain to blood in Sprague-Dawley rat at 3 mg/kg, po after 2 hrs; format: ADME, organism-based; parameters: dose 3 mg/kg, route oral
Method in brief: (§6)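 Rats dosed 3 mg/kg orally; total compound levels measured in brain and blood at 2, 4 and 8 h, brain/blood ratio derived. Mean ± SD of three rats.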

[15] = Ratio of drug level in brain to blood in Sprague-Dawley rat at 3 mg/kg, po after 4 hrs; format: ADME, organism-based; parameters: dose 3 mg/kg, route oral; method in brief: as §6
Rattus norvegicus [16] = test: […] activity in rat assessed as inhibition of 5HT-induced bradycardia at 10 ug/kg, iv by von Benzold-Jarisch reflex assay; format: functional
[17] = Drug level in Sprague-Dawley rat brain at 3 mg/kg, po after 4 hrs by HPLC analysis; format: ADME, organism-based; parameters: dose 3 mg/kg, route oral; details: read-out: Drug uptake; method in brief: as §5
[18] = Drug level in Sprague-Dawley rat brain at 3 mg/kg, po after 8 hrs by HPLC analysis; format: ADME, organism-based; parameters: dose 3 mg/kg, route oral; details: read-out: Drug uptake; method in brief: as §5
[19] = Ratio of drug level in brain to blood in Sprague-Dawley rat at 3 mg/kg, po after 8 hrs; format: ADME, organism-based; parameters: dose 3 mg/kg, route oral; method in brief: as §6
[20] = Drug level in Sprague-Dawley rat blood at 3 mg/kg, po after 2 hrs by HPLC analysis; format: ADME, organism-based; parameters: dose 3 mg/kg, route oral; details: whole blood, read-out: Drug uptake; method in brief: as §5
[21] = Drug level in Sprague-Dawley rat brain at 3 mg/kg, po after 2 hrs by HPLC analysis; format: ADME, organism-based; parameters: dose 3 mg/kg, route oral; details: read-out: Drug uptake; method in brief: as §5
[22] = Drug level in Sprague-Dawley rat blood at 3 mg/kg, po after 4 hrs by HPLC analysis; format: ADME, organism-based; parameters: dose 3 mg/kg, route oral; details: whole blood, read-out: Drug uptake; method in brief: as §5

Row | SMILES | Emax [2] [%] | inhibition [3] [%] | Activity (Rattus norvegicus [4]) | Activity (Rattus norvegicus [5]) | inhibition [7] [%] | IC50 [8] [nM] | EC50 [9] [nM] | IC50 [10] [nM] | also measured
1 | Cc1cc(N2CCN(CCCCc3nc4c(c(=O)n3N)CCCC4)CC2)nc2ccccc12 | 93.5 | 97.1 | inactive | inactive | 100 | < 10 | 13.7 | 59.1 | inhibition in vivo at 0.1 mg/kg (Rattus norvegicus [1]): 64.5%; Activity (Rattus norvegicus [6]): inactive
2 | Cc1[nH]cnc1CN1CCc2c(c3ccccc3n2C)C1=O |  |  |  |  |  |  |  |  | inhibition (Rattus norvegicus [11]): Active
3 | O=C1[C@@H]2[C@H]3CC[C@H](C3)[C@@H]2C(=O)N1CCCCN1CCN(c2ncccn2)CC1 |  |  |  |  |  |  |  |  | inhibition (Rattus norvegicus [12]): inactive
4 | CC(=O)N1CCc2c(sc3nc(SCCCN4CCN(c5ccc6ccccc6n5)CC4)n(N)c(=O)c23)C1 | 84.8 | 79.9 | Active | Active | 97.6 | 2.5 | 2.5 | 77.6 | concentration at 8 h [13]: 8.98 nM; Kp at 2 h [14]: 0.332; Kp at 4 h [15]: 0.357; inhibition in vivo at 0.01 mg/kg (Rattus norvegicus [16]): 77%; concentration at 4 h [17]: 12.9 nM; concentration at 8 h [18]: 2.96 nM; deltaT (Rattus norvegicus [6]): -0.1 °C; Kp at 8 h [19]: 0.338; concentration at 2 h [20]: 56 nM; concentration at 2 h [21]: 18.7 nM; concentration at 4 h [22]: 36.1 nM
